# According to ChEMBL document CHEMBL4402576, “Discovery and Development of Small-Molecule Inhibitors of Glycogen Synthase” (J Med Chem, 2020):
# The source made the active and inactive calls. The rule behind the calls is not given here.
# How the values were obtained:
# Homo sapiens [1] = species: Homo sapiens; experiment: Inhibition of C-terminal 6His-tagged human GYS1 delta634S8,11N mutant at 100 uM using UDPG as substrate in presence of 0.4 mM G-6-P by 14C-glucose incorporation assay relative to control
# [2] = Inhibition of recombinant His-tagged yeast GYS2P expressed in Escherichia coli BL21(DE3) cells using UDPG as substrate in presence of 0.04 mM G-6-P by 14C-glucose incorporation assay; design: species or system Saccharomyces cerevisiae
# Method in brief: (§1)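 His-tagged yeast Gsy2p, expressed in E. coli BL21(DE3) and purified by Ni-NTA then Q-sepharose. Radiochemical incorporation of glucose into glycogen with 0.3 mM UDPG, with or without 0.04 mM G6P. Controls contained 2% (v/v) DMSO. IC50 was fitted by four-parameter logistic. Values are mean ± SEM of at least three independent experiments in duplicate.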
# [3] = Inhibition of recombinant His-tagged yeast GYS2P expressed in Escherichia coli BL21(DE3) cells using UDPG as substrate in absence of G-6-P by 14C-glucose incorporation assay; design: species or system Saccharomyces cerevisiae; method in brief: as §1
# [4] = Inhibition of C-terminal 6His-tagged human GYS1 delta634S8,11N mutant using UDPG as substrate in presence of 0.4 mM G-6-P by 14C-glucose incorporation assay
# Method in brief: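 Truncated hGYS1 (residues 635–737 deleted, Ser8/Ser11→Asn, C-terminal 6×His, Ni-NTA purified; activation state ~0.2). Radiolabelled glucose incorporation into glycogen with 0.2 mM UDPG and 0.4 mM G6P. Controls contained 2% (v/v) DMSO. IC50 was fitted by four-parameter logistic. Values are mean ± SEM of at least three independent experiments in duplicate.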
# [5] = target: T1, Glycogen [starch] synthase, muscle (Homo sapiens, UniProt P13807); experiment: Inhibition of C-terminal 6His-tagged wild type human GYS1 using UDPG as substrate in presence of 1 mM G-6-P by 14C-glucose incorporation assay
# T1 sequence (P13807 whole entry): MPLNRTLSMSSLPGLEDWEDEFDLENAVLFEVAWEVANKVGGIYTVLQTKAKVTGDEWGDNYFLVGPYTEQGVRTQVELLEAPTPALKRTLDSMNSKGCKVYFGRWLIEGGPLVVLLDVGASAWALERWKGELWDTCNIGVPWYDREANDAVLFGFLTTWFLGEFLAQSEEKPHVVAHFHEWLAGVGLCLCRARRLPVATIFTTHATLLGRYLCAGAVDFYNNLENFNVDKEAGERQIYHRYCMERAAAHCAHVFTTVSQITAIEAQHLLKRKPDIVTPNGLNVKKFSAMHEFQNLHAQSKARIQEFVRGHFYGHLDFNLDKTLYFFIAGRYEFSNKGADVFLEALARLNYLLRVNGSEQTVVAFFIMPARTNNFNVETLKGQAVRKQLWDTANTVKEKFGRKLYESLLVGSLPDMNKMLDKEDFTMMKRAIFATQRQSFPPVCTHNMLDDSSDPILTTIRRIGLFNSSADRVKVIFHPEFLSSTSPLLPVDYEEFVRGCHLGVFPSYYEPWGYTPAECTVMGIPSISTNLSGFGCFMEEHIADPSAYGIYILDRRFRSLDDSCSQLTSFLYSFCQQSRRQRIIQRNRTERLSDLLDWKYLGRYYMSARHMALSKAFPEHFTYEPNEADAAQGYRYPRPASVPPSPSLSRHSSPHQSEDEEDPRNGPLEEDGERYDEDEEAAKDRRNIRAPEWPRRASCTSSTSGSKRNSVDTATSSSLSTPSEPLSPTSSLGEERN
# Method in brief: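 Full-length wild-type hGYS1 with C-terminal 6×His tag in place of the intein-chitin binding domain, Ni-NTA purified. Glucose transfer from UDP-[14C]glucose into glycogen with 0.2 mM UDPG and 1 mM G6P. Controls contained 2% (v/v) DMSO. IC50 was fitted by four-parameter logistic. Values are mean ± SEM of at least three independent experiments in duplicate.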
# [6] = Competitive inhibition of recombinant His-tagged yeast GYS2P expressed in Escherichia coli BL21(DE3) cells using UDPG as substrate in presence of G-6-P by 14C-glucose incorporation based Michaelis-Menton plot analysis; design: species or system Saccharomyces cerevisiae
# Method in brief: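 Ni-NTA then Q-Sepharose purified enzyme (5 μg/ml) assayed by radiolabelled glucose transfer from UDPG into glycogen. UDPG varied 0.2–8 mM with 7.2 mM G6P, covaried against fixed inhibitor levels, 2% (v/v) DMSO throughout. Data fitted to competitive, non-competitive and uncompetitive models, chosen by goodness-of-fit and residuals. Ki given as mean ± SEM of three independent experiments in duplicate.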
# [7] = Competitive inhibition of recombinant His-tagged yeast GYS2P expressed in Escherichia coli BL21(DE3) cells using UDPG as substrate in absence of G-6-P by 14C-glucose incorporation based Michaelis-Menton plot analysis; design: species or system Saccharomyces cerevisiae
# Method in brief: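 Yeast Gsy2p at 5 μg/ml in a 14C-glucose incorporation assay. UDPG was varied from 0.2 to 8 mM without G6P, and inhibitor was covaried up to 0.8 mM. Data were fitted to competitive, non-competitive and uncompetitive models, and the model was chosen by goodness of fit and residuals. Controls contained 2% (v/v) DMSO. Values are mean ± SEM of three independent experiments in duplicate.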
# Saccharomyces cerevisiae [8] = experiment: Inhibition of recombinant His-tagged yeast GYS2P expressed in Escherichia coli BL21(DE3) cells assessed as enzyme activity at 300 uM using UDPG as substrate in presence of G-6-P by 14C-glucose incorporation assay relative to control; design: scale not given: the % may be the effect or the level left
# Homo sapiens [9] = species: Homo sapiens; experiment: Inhibition of C-terminal 6His-tagged human GYS1 delta634S8,11N mutant assessed as enzyme activity at 300 uM using UDPG as substrate in presence of 0.4 mM G-6-P by 14C-glucose incorporation assay relative to control; design: scale not given: the % may be the effect or the level left
# [10] = target: T2, Glycogen [starch] synthase, muscle (Homo sapiens) (UniProt P13807); experiment: Inhibition of C-terminal 6His-tagged wild type human GYS1 assessed as enzyme activity at 300 uM using UDPG as substrate in presence of 1 mM G-6-P by 14C-glucose incorporation assay relative to control; design: scale not given: the % may be the effect or the level left
# T2 sequence (whole entry): T1 sequence (P13807 whole entry)
# [11] = target: T2, Glycogen [starch] synthase, muscle (Homo sapiens); experiment: Inhibition of glycogen synthase in human HEK293 cell lysates overexpressing mouse PTG at 100 uM using 0.2 mM UDPG as substrate in presence of 1 mM G-6-P by 14C-glucose incorporation assay; assay type: subcellular; conditions: Lysate
# Method in brief: (§2)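 Lysates came from HEK293 cells stably expressing PTG (5.5 mM glucose αMEM, 10% FBS, hygromycin) or from Rat-1 cells (25 mM glucose DMEM, 10% FBS), grown 3–4 days to confluency. Cells were lysed by freezing, scraping and sonication in Tris/EDTA/EGTA/NaF buffer with protease inhibitors and Triton. Assays used 0.15 mg/mL (HEK293-PTG) or 0.75 mg/mL (Rat-1) lysate in 50 mM Tris-HCl pH 7.8 with 6.7 mg/ml glycogen and 2% DMSO. Read-out was [14C]glucose incorporation relative to DMSO control, in triplicate.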
# [12] = target: T3, Glycogen [starch] synthase, muscle (Rattus norvegicus) (UniProt A2RRU1); experiment: Inhibition of glycogen synthase in rat-1 fibroblast cell lysates at 100 uM using 0.2 mM UDPG as substrate in presence of 1 mM G-6-P by 14C-glucose incorporation assay; assay type: subcellular; conditions: Lysate; method in brief: as §2
# T3 sequence (whole entry): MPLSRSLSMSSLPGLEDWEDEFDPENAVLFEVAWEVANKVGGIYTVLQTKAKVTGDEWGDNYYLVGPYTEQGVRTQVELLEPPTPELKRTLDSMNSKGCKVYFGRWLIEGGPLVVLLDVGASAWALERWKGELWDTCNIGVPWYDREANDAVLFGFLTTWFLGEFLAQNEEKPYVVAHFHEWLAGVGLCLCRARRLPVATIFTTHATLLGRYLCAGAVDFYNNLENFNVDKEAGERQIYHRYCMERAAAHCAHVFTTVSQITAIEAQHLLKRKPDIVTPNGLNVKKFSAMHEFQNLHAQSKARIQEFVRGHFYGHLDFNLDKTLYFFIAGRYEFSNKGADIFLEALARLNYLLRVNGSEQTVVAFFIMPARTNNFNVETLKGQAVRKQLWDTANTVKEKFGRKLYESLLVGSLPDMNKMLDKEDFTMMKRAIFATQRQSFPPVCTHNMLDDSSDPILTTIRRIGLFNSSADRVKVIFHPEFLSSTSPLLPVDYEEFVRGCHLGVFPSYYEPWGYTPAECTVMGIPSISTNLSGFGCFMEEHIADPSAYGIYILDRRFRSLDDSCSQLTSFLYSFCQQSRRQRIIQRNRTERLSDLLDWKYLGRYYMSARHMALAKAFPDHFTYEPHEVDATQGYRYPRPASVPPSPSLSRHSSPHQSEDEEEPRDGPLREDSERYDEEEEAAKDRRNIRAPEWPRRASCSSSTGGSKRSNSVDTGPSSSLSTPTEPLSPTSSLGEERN
# Saccharomyces cerevisiae [13] = experiment: Inhibition of recombinant His-tagged yeast GYS2P expressed in Escherichia coli BL21(DE3) cells assessed as enzyme activity at 20 uM using UDPG as substrate in presence of G-6-P by 14C-glucose incorporation assay relative to control; design: scale not given: the % may be the effect or the level left
# Homo sapiens [14] = species: Homo sapiens; experiment: Inhibition of C-terminal 6His-tagged human GYS1 delta634S8,11N mutant assessed as enzyme activity at 20 uM using UDPG as substrate in presence of 0.4 mM G-6-P by 14C-glucose incorporation assay relative to control; design: scale not given: the % may be the effect or the level left
# [15] = target: T2, Glycogen [starch] synthase, muscle (Homo sapiens); experiment: Inhibition of C-terminal 6His-tagged wild type human GYS1 assessed as enzyme activity at 20 uM using UDPG as substrate in presence of 1 mM G-6-P by 14C-glucose incorporation assay relative to control; design: scale not given: the % may be the effect or the level left
# [16] = target: T1, Glycogen [starch] synthase, muscle; experiment: Competitive inhibition of C-terminal 6His-tagged human GYS1 using UDPG as substrate in presence of G-6-P by 14C-glucose incorporation based Michaelis-Menton plot analysis
# Method in brief: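 Radiolabel transfer from UDP-[14C]glucose into glycogen. Inhibitor and UDPG concentrations were covaried. Data were fitted to competitive, non-competitive and uncompetitive models, and the model was chosen by goodness of fit and residuals. Controls contained 2% (v/v) DMSO. Values are mean ± SEM of three independent experiments, each in duplicate.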
# [17] = Inhibition of recombinant yeast GYS2P Y513L mutant using UDPG as substrate in presence of 7.2 mM G-6-P by 14C-glucose incorporation assay; design: species or system Saccharomyces cerevisiae
# Method in brief: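 Yeast Gsy2p Y513L mutant, purified like the wild type. Assayed by 14C-glucose incorporation into glycogen with UDPG under saturating 7.2 mM G6P. IC50 curves used triplicate measurements, with three experiments performed.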
# [18] = target: T2, Glycogen [starch] synthase, muscle (Homo sapiens); experiment: Inhibition of glycogen synthase in human HEK293 cell lysates overexpressing mouse PTG at 100 uM using 0.2 mM UDPG as substrate in presence of 1 mM G-6-P by 14C-glucose incorporation assay relative to control; assay type: subcellular; conditions: Lysate; method in brief: as §2
# [19] = target: T3, Glycogen [starch] synthase, muscle (Rattus norvegicus); experiment: Inhibition of glycogen synthase in rat-1 fibroblast cell lysates at 100 uM using 0.2 mM UDPG as substrate in presence of 1 mM G-6-P by 14C-glucose incorporation assay relative to control; assay type: subcellular; conditions: Lysate; method in brief: as §2
IC50 [5],Activity (Homo sapiens [14]),Activity [15],inhibition [18],inhibition [19],Compound,Activity (Saccharomyces cerevisiae [13]),further results
875 µM,,,,,COc1cc(-c2c(-c3ccccc3)ncn2CCC2CCCN2C)ccc1O (racemic),,inhibition (Homo sapiens [1]): > 20%; IC50 [2]: 263 µM; IC50 [3]: 280 µM; IC50 [4]: 161 µM; Ki [6]: 370 µM; Ki [7]: 290 µM; Activity (Saccharomyces cerevisiae [8]): 36.5%; Activity (Homo sapiens [9]): 46.5%; Activity [10]: 77.1%; inhibition [11]: inactive; inhibition [12]: inactive
,,,,,O=c1ccn([C@@H]2O[C@H](COP(=O)(O)OP(=O)(O)O)[C@@H](O)[C@H]2O)c(=O)[nH]1 [URIDINE_DIPHOSPHATE],,Ki [6]: 350 µM
2.75 µM,-1.01%,-0.26%,100%,100%,Oc1ccc(-c2c(-c3ccc(O)c(O)c3O)n[nH]c2C(F)(F)F)cc1,0.97%,IC50 [2]: 7.98 µM; Ki [16]: 1.31 µM; IC50 [17]: 33.6 µM
6.54 µM,10.5%,1.43%,> 30%,> 30%,O=[N+]([O-])c1ccc(-c2c(-c3ccc(O)c(O)c3O)n[nH]c2C(F)(F)F)cc1,18.8%,
19.8 µM,11.8%,47.5%,> 30%,> 30%,Oc1ccc(-c2n[nH]c(C(F)(F)F)c2-c2ccc(Cl)cc2)c(O)c1O,51.5%,
384 µM,,,,,O=C(O)CCc1ccc(-c2ccccc2)n1-c1ccc(O)cc1,,Activity (Saccharomyces cerevisiae [8]): 40.1%; Activity (Homo sapiens [9]): 40.1%; Activity [10]: 58.9%; inhibition [11]: inactive; inhibition [12]: inactive
14.1 µM,11.7%,47.8%,> 30%,> 30%,Oc1ccc(-c2n[nH]c(C(F)(F)F)c2-c2ccc(F)cc2)c(O)c1O,45.7%,
